Assay results taken from ChEMBL document CHEMBL1255395, “Laninamivir prodrug CS-8958, a long-acting neuraminidase inhibitor, shows superior anti-influenza virus activity after a single administration” (Antimicrob Agents Chemother, 2010).
Active and inactive are the calls of the source. The rule behind the calls is not given here.

Tests used:
Type in all cases: functional, organism-based
[1] = system: Influenza A virus; assay: Antimicrobial activity against H274Y mutant oseltamivir-resistant influenza A virus (A/Yokohama/67/2006 (H1N1)) clone 11 infected in BALB/c mouse assessed as reduction in viral titer in lung at 0.080 mg/kg, itn administered 13 hrs post infection measured after 37 hrs post infection; parameters: dose 0.08 mg/kg
Procedure, shortened: (§1)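 Female BALB/c mice (5–6 weeks) infected intranasally with clone 11, then given a single intranasal dose in saline at 13 hpi. Lungs from 3 mice per time point were homogenized in PBS with 0.4% BSA and centrifuged at 2,200 × g. Supernatants were titrated by MDCK plaque assay (agar overlay with 1 μg/ml trypsin, 2 days, crystal violet). Reported as log10 PFU/lungs, mean ± SD; detection limit 2.4.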

[2] = system: Influenza A virus; assay: Antimicrobial activity against H274Y mutant oseltamivir-resistant influenza A virus (A/Yokohama/67/2006 (H1N1)) clone 11 infected in BALB/c mouse assessed as reduction in viral titer in lung at 0.080 mg/kg, itn administered 13 hrs post infection measured after 61 hrs post infection; parameters: dose 0.08 mg/kg; procedure, shortened: as §1
[3] = system: Influenza A virus; assay: Antimicrobial activity against H274Y mutant oseltamivir-resistant influenza A virus (A/Yokohama/67/2006 (H1N1)) clone 11 infected in BALB/c mouse assessed as reduction in viral titer in lung at 0.080 mg/kg, itn administered 13 hrs post infection measured after 85 hrs post infection; parameters: dose 0.08 mg/kg; procedure, shortened: as §1
[4] = system: Influenza A virus; assay: Antimicrobial activity against H274Y mutant oseltamivir-resistant influenza A virus (A/Yokohama/67/2006 (H1N1)) clone 11 infected in BALB/c mouse assessed as reduction in viral titer in lung at 10 mg/kg, po administered 13 hrs post infection, qd measured after 37 hrs post infection; parameters: dose 10 mg/kg
[5] = system: Influenza A virus; assay: Antimicrobial activity against H274Y mutant oseltamivir-resistant influenza A virus (A/Yokohama/67/2006 (H1N1)) clone 11 infected in BALB/c mouse assessed as reduction in viral titer in lung at 1.0 mg/kg, po administered 13 hrs post infection, qd measured after 37 hrs post infection; parameters: dose 1 mg/kg
[6] = system: Influenza A virus; assay: Antimicrobial activity against H274Y mutant oseltamivir-resistant influenza A virus (A/Yokohama/67/2006 (H1N1)) clone 11 infected in BALB/c mouse assessed as reduction in viral titer in lung at 1.0 mg/kg, po administered 13 hrs post infection, qd measured after 85 hrs post infection; parameters: dose 1 mg/kg
[7] = system: Influenza A virus; assay: Antimicrobial activity against H274Y mutant oseltamivir-resistant influenza A virus (A/Yokohama/67/2006 (H1N1)) clone 11 infected in BALB/c mouse assessed as reduction in viral titer in lung at 10 mg/kg, po administered 13 hrs post infection, qd measured after 61 hrs post infection; parameters: dose 10 mg/kg
[8] = system: Influenza A virus; assay: Antimicrobial activity against H274Y mutant oseltamivir-resistant influenza A virus (A/Yokohama/67/2006 (H1N1)) clone 11 infected in BALB/c mouse assessed as reduction in viral titer in lung at 10 mg/kg, po administered 13 hrs post infection, qd measured after 85 hrs post infection; parameters: dose 10 mg/kg
[9] = system: Influenza A virus; assay: Antimicrobial activity against H274Y mutant oseltamivir-resistant influenza A virus (A/Yokohama/67/2006 (H1N1)) clone 11 infected in BALB/c mouse assessed as reduction in viral titer in lung at 1.0 mg/kg, po administered 13 hrs post infection, qd measured after 61 hrs post infection; parameters: dose 1 mg/kg

| Structure (SMILES) | Activity [1] | Activity [2] | Activity [3] | Activity [4] | Activity [5] | Activity [6] | Activity [7] | Activity [8] | Activity [9] |
| --- | --- | --- | --- | --- | --- | --- | --- | --- | --- |
| CCCCCCCC(=O)OC[C@@H](O)[C@@H](OC)[C@@H]1OC(C(=O)O)=C[C@H](NC(=N)N)[C@H]1NC(C)=O [LANINAMIVIR OCTANOATE] | Active | Active | Active |  |  |  |  |  |  |
| CCOC(=O)C1=C[C@@H](OC(CC)CC)[C@H](NC(C)=O)[C@@H](N)C1.O=P(O)(O)O [OSELTAMIVIR PHOSPHATE] |  |  |  | inactive | inactive | inactive | inactive | inactive | inactive |
